Data as given in ChEMBL document CHEMBL4680253, “Hybrids of MEK inhibitor and NO donor as multitarget antitumor drugs” (Eur J Med Chem, 2020).

How the values were obtained:
[1] = Prodrug release in human HCT-116 cells assessed as increase in intracellular NO level at 100 uM measured after 2 hr by DAF-FM DA reagent based laser confocal scanning microscopy; details: hct-116, 2 h
HL-60 = assay: Antiproliferative activity against human HL60 cells harboring NRAS […] mutant assessed as inhibition of cell viability after 96 hrs by Celltiter-Glo assay; format: functional, cell-based; details: HL-60, 96 h
MDA-MB-231 [2] = assay: Antiproliferative activity against human MDA-MB-231 cells harboring KRAS G13D/BRAF G464V mutant assessed as inhibition of cell viability after 96 hrs by Celltiter-Glo assay; format: functional, cell-based; details: MDA-MB-231, 96 h
A549 = assay: Antiproliferative activity against human A549 cells harboring KRAS G12S mutant assessed as inhibition of cell viability after 96 hrs by Celltiter-Glo assay; format: functional, cell-based; details: A549, 96 h
HCT-116 = assay: Antiproliferative activity against human HCT116 cells harboring KRAS G13D mutant assessed as inhibition of cell viability after 96 hrs by Celltiter-Glo assay; format: functional, cell-based; details: HCT-116, 96 h
[3] = Antiproliferative activity against human A375 cells harboring BRAF V600E mutant assessed as inhibition of cell viability after 96 hrs by Celltiter-Glo assay; format: functional, cell-based, A375/R; details: A-375, 96 h
L02 = assay: Cytotoxicity against human HL7702 cells assessed as reduction in cell viability after 96 hrs by Celltiter-Glo assay; format: cell-based; details: L02, 96 h
Outline: (§1)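 Cells kept at 37 °C in humidified 5% CO2 with 10% FBS; Vero in DMEM, HL7702 in RPMI-1640. Compounds added to plated cells and incubated 96 h at 37 °C. Viability read by CellTiter-Glo reagent added directly to the wells. IC50 fitted from the readings.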

Vero = assay: Cytotoxicity against African green monkey Vero cells assessed as reduction in cell viability after 96 hrs by Celltiter-Glo assay; format: cell-based; details: Chlorocebus sabaeus
Outline: as §1

MDA-MB-231 [4] = assay: Induction of apoptosis in human MDA-MB-231 cells assessed as necrotic cells at 10 uM incubated for 24 hrs by AnnexinV-FITC and propidium iodide staining based flow cytometry (reference value: 1.084%); format: functional
MDA-MB-231 [5] = assay: Induction of apoptosis in human MDA-MB-231 cells assessed as viable cells at 10 uM incubated for 24 hrs by AnnexinV-FITC and propidium iodide staining based flow cytometry (reference value: 90.962%); format: functional; details: read-out: Activity
MDA-MB-231 [6] = assay: Induction of apoptosis in human MDA-MB-231 cells assessed as late apoptotic cells at 10 uM incubated for 24 hrs by AnnexinV-FITC and propidium iodide staining based flow cytometry (reference value: 3.54%); format: functional
MDA-MB-231 [7] = assay: Induction of apoptosis in human MDA-MB-231 cells assessed as early apoptotic cells at 10 uM incubated for 24 hrs by AnnexinV-FITC and propidium iodide staining based flow cytometry (reference value: 4.4%); format: functional

SMILES | Drug metabolism [1] | IC50 (HL-60) [nM] | IC50 (MDA-MB-231 [2]) [nM] | IC50 (A549) [nM] | IC50 (HCT-116) [nM] | IC50 [3] [nM] | IC50 (L02) [nM] | IC50 (Vero) [nM] | Activity (MDA-MB-231 [4]) [%] | viability at 10 µM (MDA-MB-231 [5]) [%] | Activity (MDA-MB-231 [6]) [%] | Activity (MDA-MB-231 [7]) [%]
CONS(=O)(=O)Nc1cccc(Cc2c(C)c3ccc(OCCOc4no[n+]([O-])c4S(=O)(=O)c4ccccc4)cc3oc2=O)c1F | Metabolite_Detected | 5640 | 310 | 3750 | 1010 | 870 | – | – | – | – | – | –
CNS(=O)(=O)Nc1cccc(Cc2c(C)c3ccc(OCCCCOc4no[n+]([O-])c4S(=O)(=O)c4ccccc4)cc3oc2=O)c1F | Metabolite_Detected | – | 200 | 3490 | 2780 | – | 1930 | 2980 | – | – | – | –
CNS(=O)(=O)Nc1cccc(Cc2c(C)c3ccc(OCCCCO)cc3oc2=O)c1F | Metabolite_Notdetected | – | 3200 | > 5000 | 7350 | – | – | – | – | – | – | –
COCCNS(=O)(=O)Nc1cccc(Cc2c(C)c3ccc(OCCOc4no[n+]([O-])c4S(=O)(=O)c4ccccc4)cc3oc2=O)c1F | Metabolite_Detected | 310 | 380 | 2270 | 710 | 540 | – | – | – | – | – | –
CCOC(=O)N1CCN(/[N+]([O-])=N/Oc2ccc([N+](=O)[O-])cc2[N+](=O)[O-])CC1 | Metabolite_Detected | 530 | 2900 | 690 | 500 | 1990 | 1990 | 1160 | 2.444 | 51.2 | 19.2 | 27.1
COCCNS(=O)(=O)Nc1cccc(Cc2c(C)c3ccc(OCCO)cc3oc2=O)c1F | Metabolite_Notdetected | 250 | 2990 | > 5000 | 6500 | 360 | – | – | – | – | – | –
Cc1c(Cc2cccc(NS(=O)(=O)NC(C)C)c2F)c(=O)oc2cc(OCCOc3no[n+]([O-])c3S(=O)(=O)c3ccccc3)ccc12 | Metabolite_Detected | 550 | 860 | 2990 | 1230 | 970 | – | – | – | – | – | –
Cc1c(Cc2cccc(NS(=O)(=O)NCCC#N)c2F)c(=O)oc2cc(OCCO)ccc12 | Metabolite_Notdetected | 390 | 5490 | > 5000 | 15400 | 650 | – | – | – | – | – | –
CONS(=O)(=O)Nc1cccc(Cc2c(C)c3ccc(OCCO)cc3oc2=O)c1F | Metabolite_Notdetected | – | – | – | – | – | – | – | – | – | – | –
CCNS(=O)(=O)Nc1cccc(Cc2c(C)c3ccc(OCCO)cc3oc2=O)c1F | Metabolite_Notdetected | 150 | 2480 | > 5000 | 5790 | 200 | – | – | – | – | – | –
